Screens (PubChem BioAssay)
CHRM1 agonist: human M1 muscarinic receptor agonism | activation, % at 3 µM | CHO-K1 hM1, Fluo-8 calcium fluorescence, agonist mode; 0% DMSO, 100% acetylcholine EC100 | hit rate 0.33% among 360,000;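 active means activation above the run's mean compound activation plus 3 SD, cut at about 16% in these data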;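 further: peak over basal fluorescence ratio within a 140 s kinetic read after compound addition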
Target sequence (P11229 whole entry, looked up): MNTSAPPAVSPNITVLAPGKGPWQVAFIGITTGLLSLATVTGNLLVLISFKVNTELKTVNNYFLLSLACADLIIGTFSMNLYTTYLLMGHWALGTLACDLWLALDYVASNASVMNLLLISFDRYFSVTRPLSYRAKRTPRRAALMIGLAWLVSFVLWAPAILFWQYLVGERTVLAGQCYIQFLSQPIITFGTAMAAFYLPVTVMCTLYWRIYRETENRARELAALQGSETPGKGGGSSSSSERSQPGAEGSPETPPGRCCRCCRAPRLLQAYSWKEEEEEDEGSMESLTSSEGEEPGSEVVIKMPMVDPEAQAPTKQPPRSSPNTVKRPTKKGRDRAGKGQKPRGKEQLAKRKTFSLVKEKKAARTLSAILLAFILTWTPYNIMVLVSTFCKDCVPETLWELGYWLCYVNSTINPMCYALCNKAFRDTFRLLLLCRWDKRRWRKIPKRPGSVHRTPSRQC
M1 antag: human CHRM1 antagonism; P11229; inhibition, % at 3 µM; AID 588852; CHO-K1 hM1, Fluo-8 calcium fluorescence, ACh EC80 antagonist; hit rate 1.3% among 360,000;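 active means percent inhibition above its own plate's cutoff, namely the mean of that plate's compound wells plus 3 SD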;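 further: peak over basal fluorescence ratio during 140 s after agonist addition; 0% = ACh EC80 plus DMSO and 100% = DMSO alone without agonist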
TAAR1 agonist: agonists of human TAAR1. CHO RD-HGA16 TAAR1, Fluo-8 calcium fluorescence; vehicle wells 0%, saturating PEA agonist 100%. Q96RJ0. activation, % at 3 µM. hit rate 0.99% among 360,000;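 active means activation above the mean activation of all test compounds in the run plus 3 SD, cut at about 38% in these data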
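Assay system: CHO-derived RD-HGA16 cells with stable Gα16 and human TAAR1; timing: 17-24 h seeding, 75 min 37 °C dye, 30 min RT; read-out: % activation from peak over basal fluorescence ratio, DMSO-to-PEA scaled; measured by: kinetic Fluo-8 calcium fluorescence; benchmarks: low control DMSO, high control PEA (EC100); doses: 3 µM single concentration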
CHRM1 PAM: potentiates human M1 receptor response to acetylcholine; P11229; CHO-K1 hM1, Fluo-8 calcium fluorescence, ACh EC20; 0% = ACh EC20, 100% = maximal ACh; activation, % at 3 µM; hit rate 0.088% among 360,000; in the data active means activation above about 19%, passing the limit was not always enough
TAAR1 antag: antagonists of human TAAR1; hit rate 1.5% among 360,000; Q96RJ0; inhibition, % at 3 µM; CHO RD-HGA16 TAAR1, Fluo-8 calcium fluorescence, antagonist; AID 624466;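 active means inhibition above a per-plate cutoff, the mean inhibition of test compounds on that plate plus 3 SD, cut at about 49% in these data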;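 further: 0% = DMSO plus EC80 beta-PEA response and 100% = DMSO alone without agonist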
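Assay system: RD-HGA16 CHO cells with stable hTAAR1 and Gα16 / Reagent: EC80 β-phenethylamine stimulus / Doses: 3 µM, single point / Timing: dye loading 75 min at 37 °C, then 30 min room temperature / Measured by: Fluo-8 intracellular calcium dye fluorescence, real-time kinetic reads / Controls: vehicle wells and EC80 agonist wells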
The depositor's hits bear a star; / = not tested or not shown. Hits are enriched below; roughly 3.4% of the tested compounds scored in any of these assays.

SMILES	CHRM1 agonist	M1 antag	TAAR1 agonist	CHRM1 PAM	TAAR1 antag
O=C(NCC1CCCCC1)c1cc(S(=O)(=O)N2CCOCC2)ccc1F	-2	0	39*	13	-26
N=c1sccn1CC(=O)Nc1cccc(S(N)(=O)=O)c1	-3	35*	-1	19	-8
CCN1CCCC1CNC(=O)c1ccc(Sc2ccccc2Cl)c([N+](=O)[O-])c1 (stereo unspecified)	-8	99*	8	-26	-14
O=C(Nc1nc(-c2cccs2)cs1)c1ccc(S(=O)(=O)N2CCCC2)cc1	-9	21	5	-21	29
Cc1ccc(NC(=O)COc2ccc(/C=N/NC(=O)CSCc3ccccc3)cc2)cc1	0	-7	11	2	18
N#C/C=C(/N)N1CCN(c2ccc(Cl)c(Cl)c2)CC1	0	4	38*	-3	17
C=CC[C@H](CC(=O)N(CCO)Cc1ccccc1)C(=O)N[C@H](COC(=O)[C@@H](CC=C)Cc1ccc(F)cc1)C(C)(C)C	-3	12	10	-3	51*
Cc1cccc(NC(=O)CCS(=O)(=O)c2ccc3nc(C)sc3c2)c1	-3	-14	0	10	-29
COc1ccc(-c2cc(C(=O)N3CCCCCC3)c3ccccc3n2)c(OC)c1	-4	2	1	-2	35
CC(=O)Nc1ccc(S(=O)(=O)c2ccnc3cc(Cl)ccc23)cc1	-1	-9	7	12	8
Cc1cc(N2CCCCCC2)nc2ccccc12	-7	35*	1	-20	0
COc1ccc(CNC(=O)CCNC(=O)C2CCN(S(=O)(=O)c3ccc(OC)cc3)CC2)cc1	1	-33	2	27*	-11
COC(=O)C(Cc1ccc(OC(=O)c2ccc(C(F)(F)F)cc2)cc1)N1Cc2ccccc2C1=O (stereo unspecified)	-1	36*	/	-23	/
CCN(CC#CCC(O)(c1ccccc1)c1ccccc1)C(C)C	-15	82*	4	-28	-27
CN1CCN(c2nc(-c3cccs3)cc(C(F)(F)F)n2)CC1	-4	71*	25	-21	6
CNCCNC[C@H](Cc1cccc2ccccc12)NCCc1ccccc1	-3	-11	38*	4	-10
O=C(Nc1ccc(F)cc1)Nc1ccc(S(=O)(=O)N2CCCC2)cc1	0	33	48*	-19	51*
COc1cn(-c2ccccc2)nc1C(=O)NCc1ccccc1	2	-27	1	33*	13
COc1ccc(C)cc1NC(=O)CNc1ccccc1CN(C)C1CCCCC1	-8	51*	0	-26	-20
O=C(N/N=C/c1cn(-c2ccccc2)nc1-c1ccc(F)cc1)c1ccc2c(c1)OCO2	-2	8	8	-5	22
C[C@H](O)[C@@H]1C(=O)N2CCc3c([nH]c4c(-c5ccccc5)cccc34)[C@@H]2C[C@@H]1N(C)C(=O)OCc1ccccc1	/	/	4	/	12
CC(=O)N1CCN(C(c2ccccc2)c2ccccc2)CC1	-10	-13	2	6	-14
COc1cc(/C=C2\SC(=S)N(NC(=O)c3ccccc3O)C2=O)ccc1O	20*	14	31	-5	30
Cc1cccc(N2CCN(C(=O)C3CCN(c4nnc(-n5cccc5)s4)CC3)CC2C)c1 (stereo unspecified)	-3	20	7	-24	49*
COc1cccc(NC(=O)CN(C)C(=O)c2cn(-c3ccccc3)nc2-c2cccs2)c1	0	24	11	-10	61*
COc1ccccc1NC(=S)N(CCCN(C)C)Cc1cc2cc3c(cc2[nH]c1=O)OCO3	-5	-12	3	9	-11
Nc1[nH]c(C(=O)c2ccccc2)c(-c2cccc3ccccc23)c1C(=O)NCc1ccc(Cl)cc1Cl	/	/	0	/	-28
COc1ccc(-c2c(-c3ccc(O)cc3O)n[nH]c2C(F)(F)F)cc1	5	3	2	17	11
CC(C)c1[nH]nc2c1C(c1ccccc1)N(c1ccccc1)C2=O (stereo unspecified)	/	/	2	/	-14
CCOC(=O)CNC(=O)N1CCCC(C(=O)c2ccc3c(c2)OCO3)C1 (stereo unspecified)	-8	2	6	-3	6
